# Screening results: PubChem, Broad Institute
# KDM4C inh – blocks human GASC-1 (KDM4C) demethylase activity. actives 0.15% (n = 96,000). GST-KDM4C 2-372, H3K9me3 peptide, LANCE TR-FRET. AID 720574. Q9H3R0. inhibition, % at 12.5 µM;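 active = mean replicate inhibition above about 25%, with at least 55% of replicates also reaching it, limit read from the data, passing the limit was not always enough; inconclusive = only one of those two conditions met; inactive = neither condition met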
# Target sequence (Q9H3R0 2-372 limits assumed): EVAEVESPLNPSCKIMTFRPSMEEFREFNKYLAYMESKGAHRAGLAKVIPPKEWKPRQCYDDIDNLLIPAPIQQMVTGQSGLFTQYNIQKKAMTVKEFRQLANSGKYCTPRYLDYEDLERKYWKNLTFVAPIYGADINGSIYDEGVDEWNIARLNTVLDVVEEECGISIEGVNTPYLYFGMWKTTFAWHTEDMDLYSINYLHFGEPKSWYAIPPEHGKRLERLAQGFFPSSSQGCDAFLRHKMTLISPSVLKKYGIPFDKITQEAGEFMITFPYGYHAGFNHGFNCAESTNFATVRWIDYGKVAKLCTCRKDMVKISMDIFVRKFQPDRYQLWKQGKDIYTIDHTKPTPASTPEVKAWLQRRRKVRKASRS
#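 Assay system: GST-GASC-1 enzyme fragment 2-372 | Amount: 10 nM enzyme | Medium: HEPES buffer, pH 7.5, plus ascorbate | Reagent: H3K9me3 peptide substrate, Fe(II), 2-oxoglutarate | Doses: Single-point compound screen | Incubation: 30 min demethylation and 1 h detection at room temperature | Measured by: LANCE TR-FRET, excitation 340 nm, emissions 618 and 671 nm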
# IDH1 mut inh – IDH1 R132H (human) inhibition | inhibition, % at 10 µM | IDH1 R132H reductase, diaphorase/resazurin fluorescence, 60 min | O75874 | actives 0.18% (n = 70,000); in the data active = inhibition above about 34%; inconclusive = no clear call, values can overlap the other calls; inactive = below about 11%;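 note: 0% = DMSO and 100% = no enzyme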
# Target sequence (O75874 whole entry R132H): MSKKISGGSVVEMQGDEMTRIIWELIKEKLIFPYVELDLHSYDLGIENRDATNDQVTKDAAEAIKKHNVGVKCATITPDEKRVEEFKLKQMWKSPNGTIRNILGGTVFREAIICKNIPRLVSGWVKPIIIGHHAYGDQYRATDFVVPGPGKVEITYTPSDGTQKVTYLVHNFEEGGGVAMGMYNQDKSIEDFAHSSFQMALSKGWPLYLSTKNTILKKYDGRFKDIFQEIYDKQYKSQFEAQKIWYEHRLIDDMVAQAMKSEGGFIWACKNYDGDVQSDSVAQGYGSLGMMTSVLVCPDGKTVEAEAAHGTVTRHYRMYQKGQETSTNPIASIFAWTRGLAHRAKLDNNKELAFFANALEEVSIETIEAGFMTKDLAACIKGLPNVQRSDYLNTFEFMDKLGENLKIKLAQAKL
# T cruzi growth-1 – inhibitors of T. cruzi proliferation | inhibition, % at 8.34 µM | T. cruzi beta-gal in NIH3T3, GalScreen luminescence, 90 h | actives 5.9% (n = 77,000);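 active = mean inhibition above about 93%, with at least 55% of replicates each passing it, limit read from the data, passing the limit was not always enough; inconclusive = only one of those two conditions holds; inactive = neither condition holds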
# T cruzi growth-2 – inhibitors of T. cruzi proliferation. shares compounds with T cruzi growth-1. T. cruzi beta-gal in NIH3T3, GalScreen luminescence, 90 h. inhibition, % at 8.35 µM. actives 72% (n = 5,600). AID 651739;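 active = mean replicate inhibition above about 95% and at least 55% of replicates individually reaching it, limit read from the data; inconclusive = only one of the two criteria is met; inactive = neither criterion is met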
# T cruzi growth-3 – inhibitors of T. cruzi proliferation. inhibition, % at 2.09 µM. AID 651740. T. cruzi beta-gal in NIH3T3, GalScreen luminescence, 90 h. shares compounds with T cruzi growth-1. actives 21% (n = 5,600);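 active = mean inhibition above about 95%, with at least 55% of replicates also reaching it, limit read from the data; inconclusive = meets just one of the two conditions; inactive = meets neither condition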;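 note: plate controls were neutral control median for no effect and positive control median for full effect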
# 3T3 cytotox – NIH/3T3 (mouse) viability loss | NIH/3T3 viability, CellTiter-Glo ATP luminescence, 90 h | shares compounds with T cruzi growth-1 | actives 14% (n = 5,600) | cytotoxicity (signal decrease), % at 8.35 µM;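 active = mean signal decrease across replicates above about 35% based on untreated-well scatter, with enough replicates individually passing, limit read from the data; inconclusive = no rule stated though some were filed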;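 note: 0% = median of neutral control wells and 100% = median of positive control wells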
# 3T3 cytotox 2 – NIH/3T3 (mouse) viability loss; actives 56% (n = 5,600); AID 651744; shares compounds with T cruzi growth-1; NIH/3T3 viability, CellTiter-Glo ATP luminescence, 90 h; inhibition, % at 24.9 µM;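 active = mean loss of cell viability signal at or above a set limit, and enough replicates individually reaching it; inconclusive = meets only the mean limit or only the replicate share; inactive = meets neither condition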;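 note: 0% = median of neutral control wells and 100% = median of positive control wells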
# Active calls of the source: *; ? = inconclusive; . = no result shown. The full list was thinned out, with hits kept by preference.
SMILES,KDM4C inh,IDH1 mut inh,T cruzi growth-1,T cruzi growth-2,T cruzi growth-3,3T3 cytotox,3T3 cytotox 2
O=c1c2ccccc2nc(CSc2nnc(-c3ccco3)n2-c2ccccc2)n1-c1ccccc1Cl,.,0.0,.,.,.,.,.
Cc1ccccc1NS(=O)(=O)c1cc(C(=O)NCC2CCCO2)ccc1C (stereo not given),.,-0.9,.,.,.,.,.
Cn1c(SCC(=O)Nc2ccccc2F)nnc1-c1ccccc1,.,-0.6,.,.,.,.,.
C[C@@H]1CN([C@@H](C)CO)S(=O)(=O)c2ccc(C#CCN(C)C)cc2O[C@H]1CN(C)Cc1ccccc1F,0.4,-3.8,115.9*,?,85.3,50.8*,105.1*
C[C@H](CO)N1C[C@H](C)[C@@H](CN(C)S(=O)(=O)c2cccs2)OCCCC[C@H](C)Oc2ccc(NS(=O)(=O)c3ccc(Cl)cc3)cc2C1=O,-0.5,1.4,102.4,.,.,.,.
C[C@H]1CN([C@@H](C)CO)S(=O)(=O)c2ccc(-c3ccccc3)cc2O[C@H]1CN(C)S(=O)(=O)c1ccccc1F,-1.0,-0.3,119.0*,103.4*,102.8*,33.4,45.6*
O=C(NCc1ccc(F)cc1)[C@H]1[C@H](CO)[C@H]2Cn3c(cccc3=O)[C@H]2N1CCC(F)(F)F,-0.4,.,78.5,.,.,.,.
C[C@@H]1CCCCO[C@H](CN(C)C(=O)CCC(F)(F)F)[C@H](C)CN([C@H](C)CO)C(=O)c2cc(NS(=O)(=O)c3ccc(Cl)cc3)ccc2O1,-0.8,-0.3,101.2*,100.2*,60.8,18.4,-4.1
COc1ccc(S(=O)(=O)N(C)C[C@@H]2Oc3ccc(NS(=O)(=O)c4ccc(F)cc4)cc3CC(=O)N([C@@H](C)CO)C[C@@H]2C)cc1,0.9,-0.7,3.7,.,.,.,.
CC(=O)Nc1ccc(NC(=O)CN(c2cc(C(F)(F)F)ccc2Cl)S(C)(=O)=O)cc1,.,0.3,.,.,.,.,.
COc1ccc(S(=O)(=O)Nc2ccc3c(c2)C(=O)N([C@H](C)CO)C[C@@H](C)[C@@H](CN(C)Cc2ccc4c(c2)OCO4)OCCCC[C@H](C)O3)cc1,0.8,.,55.0,.,.,.,.
O=S(=O)(Cc1noc(-c2ccc(OC(F)(F)F)cc2)n1)Cc1ccco1,.,0.8,.,.,.,.,.
C[C@@H]1CCCCO[C@@H](CN(C)CC2CC2)[C@@H](C)CN([C@H](C)CO)C(=O)c2cc(NC(=O)Nc3ccccc3)ccc2O1,-1.3,.,96.7*,38.7,3.0,-1.6,7.1
O=C(CSc1nnc(-c2ccc(Cl)cc2)o1)c1cccc([N+](=O)[O-])c1,.,0.6,.,.,.,.,.
CN1CCN(C(=S)SCC(=O)Nc2nc(=O)c3ccccc3s2)CC1,.,-1.4,.,.,.,.,.
CO[C@@H]1CN(C)C(=O)c2cc(NS(=O)(=O)c3ccccc3)ccc2OC[C@H](C)N(Cc2nccs2)C[C@@H]1C,-1.0,0.3,110.5*,73.8,2.0,18.3,44.8*
C[C@H](CO)N1C[C@H](C)[C@@H](CN(C)Cc2ccc(Oc3ccccc3)cc2)Oc2c(NS(=O)(=O)c3ccc(Cl)cc3)cccc2C1=O,-1.9,.,102.3*,?,77.1,21.5,100.5*
CN(C)CC#Cc1ccc([C@@H]2[C@@H](CO)N3CCCCN(S(=O)(=O)c4ccccc4F)C[C@H]23)cc1,2.4,.,111.0*,97.9*,23.7,1.2,84.6*
O=C(CN1CCOCC1)N[C@@H]1CC[C@H](CCNC(=O)C2CCC2)O[C@@H]1CO,-1.4,-0.2,20.3,.,.,.,.
Cc1ccc(NC(=O)Cn2nc(-c3ccc(C)c(S(=O)(=O)N(C)C)c3)c3ccccc3c2=O)cc1,.,0.2,.,.,.,.,.
CCCC#Cc1ccc2c(c1)O[C@H](CN(C)CC1CC1)[C@H](C)CN([C@H](C)CO)S2(=O)=O,0.9,-1.0,-12.1,.,.,.,.
Cc1nc2nc[nH]n2c(=O)c1NS(=O)(=O)c1ccc(C2CCCCC2)cc1,.,0.6,.,.,.,.,.
C[C@@H]1CCCCO[C@H](CN(C)C(=O)Nc2ccc(C(F)(F)F)cc2)[C@H](C)CN([C@@H](C)CO)C(=O)c2cc(NC(=O)Nc3ccc(C(F)(F)F)cc3)ccc2O1,-0.8,.,116.1*,108.0*,113.3*,0.9,-18.2
CO[C@@H]1CN(C)C(=O)c2ccc(NC(=O)C3CC3)cc2OC[C@@H](C)N(C(=O)c2ccccn2)C[C@@H]1C,-1.0,0.0,39.9,.,.,.,.
O=C(C[C@H]1CC[C@@H]2[C@H](COC[C@@H](O)CN2Cc2cc(F)ccc2F)O1)NCc1ccc(Cl)cc1,-1.0,.,40.3,.,.,.,.
SMILES,KDM4C inh,IDH1 mut inh,T cruzi growth-1,T cruzi growth-2,T cruzi growth-3,3T3 cytotox,3T3 cytotox 2
Cc1ccc(CN2C(=O)C(O)(CC(=O)c3c(C)coc3C)c3cc(Cl)ccc32)cc1 (stereo not given),.,0.3,.,.,.,.,.
COc1cc(/C=N/NC(=O)c2cccc(C(=O)NO)c2)c(Br)cc1O,.,0.0,.,.,.,.,.
CC(C)NC(=O)N1[C@H](C#N)[C@H](c2ccc(-c3ccc(F)cc3)cc2)[C@@H]1CO,1.3,.,?,96.0*,109.0*,3.3,15.1
C[C@H](CO)N1C[C@H](C)[C@H](CN(C)Cc2ccc(Cl)c(Cl)c2)Oc2c(NC(=O)Nc3ccc4c(c3)OCO4)cccc2C1=O,2.0,.,?,101.1*,89.6,7.8,26.7*
Cc1cc(NS(=O)(=O)c2ccc(NC(=O)c3oc4cc(C)c(C)cc4c3C)cc2)nc(C)n1,.,-0.7,.,.,.,.,.
O=C(Nc1sc2c(c1C(=O)NCc1ccco1)CCCC2)c1ccc(Br)cc1,.,0.1,.,.,.,.,.
CC(C)C#Cc1ccc2c(c1)O[C@H](CN(C)C(=O)Cc1ccccn1)[C@H](C)CN([C@@H](C)CO)S2(=O)=O,0.6,.,10.9,.,.,.,.
C[C@@H]1CN([C@H](C)CO)C(=O)c2cc(NS(=O)(=O)c3ccccc3)ccc2O[C@@H]1CN(C)Cc1ccc(Oc2ccccc2)cc1,-2.2,0.3,47.4,.,.,.,.
CCCC#Cc1ccc2c(c1)O[C@H](CN(C)S(=O)(=O)c1cccc(OC)c1)[C@@H](C)CN([C@H](C)CO)S2(=O)=O,10.8,-0.2,.,.,.,.,.
C[C@@H]1CCCCO[C@@H](CN(C)C(=O)Nc2ccc(C(F)(F)F)cc2)[C@@H](C)CN([C@H](C)CO)C(=O)c2cc(NC(=O)Nc3ccc4c(c3)OCO4)ccc2O1,-1.0,2.1,.,.,.,.,.
CO[C@@H]1CN(C)C(=O)c2ccc(NC(=O)Cc3ccccc3)cc2OC[C@@H](C)N(CCc2ccccc2)C[C@H]1C,0.2,0.2,99.1*,99.7*,103.6*,-3.8,11.3
C[C@@H]1CCCCO[C@@H](CN(C)C(=O)CCC(F)(F)F)[C@H](C)CN([C@@H](C)CO)C(=O)c2cc(N(C)C)ccc2O1,5.7,-4.2,?,49.6,64.4,-28.6,-18.4
C/C=C1\C(O[C@@H]2O[C@H](CO)[C@@H](O)[C@H](O)[C@H]2O)OC=C(C(=O)OC)C1CC(=O)OC[C@@H]1[C@H](C)[C@@H](OC(=O)CC2C(C(=O)OC)=COC(O[C@@H]3O[C@H](CO)[C@@H](O)[C@H](O)[C@H]3O)/C2=C\C)C[C@H]1C(CO)CO (stereo not given in full),.,-0.3,.,.,.,.,.
C[C@H](CO)N1C[C@H](C)[C@@H](CN(C)Cc2ccc(Cl)c(Cl)c2)Oc2c(NC(=O)Nc3ccc(C(F)(F)F)cc3)cccc2C1=O,-0.5,1.2,?,31.0,-21.5,6.6,4.6
C[C@@H]1CN([C@H](C)CO)C(=O)c2cc(C#Cc3cccc(F)c3)cnc2O[C@H]1CN(C)C(=O)C1CCCCC1,-0.8,0.0,100.9*,109.9*,83.9,-2.3,103.3*
Cc1ccc(S(=O)(=O)N(C)C[C@H]2OCCCC[C@H](C)Oc3ccc(NS(=O)(=O)c4cccs4)cc3C(=O)N([C@@H](C)CO)C[C@H]2C)cc1,1.2,.,58.3,.,.,.,.
